Test results reported in ChEMBL document CHEMBL1148372 (J Med Chem, 2004).
Values joined by “and” are separate entries in the source; they are usually repeats but may differ in a detail not shown here. Identical values can stand only once.

Columns and labels:
D(3) dopamine receptor = D(3) dopamine receptor (Homo sapiens, UniProt P35462); assay: Binding affinity towards human Dopamine receptor D3
[1] = target: T1, 5-hydroxytryptamine receptor 1A (Homo sapiens, UniProt P08908); assay: Binding affinity towards human 5-hydroxytryptamine 1A receptor
T1 sequence (P08908 whole entry): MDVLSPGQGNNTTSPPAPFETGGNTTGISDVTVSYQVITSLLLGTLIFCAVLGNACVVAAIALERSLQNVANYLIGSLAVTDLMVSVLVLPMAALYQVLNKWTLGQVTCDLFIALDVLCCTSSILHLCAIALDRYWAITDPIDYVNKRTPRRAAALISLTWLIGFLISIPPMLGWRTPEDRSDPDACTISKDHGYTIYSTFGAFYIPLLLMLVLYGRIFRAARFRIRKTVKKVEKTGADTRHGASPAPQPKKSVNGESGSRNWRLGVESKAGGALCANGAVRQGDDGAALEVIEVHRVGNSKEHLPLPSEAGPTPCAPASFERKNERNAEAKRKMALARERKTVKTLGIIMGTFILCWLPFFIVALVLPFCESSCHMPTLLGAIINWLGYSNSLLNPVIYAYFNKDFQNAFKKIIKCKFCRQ

D(2) dopamine receptor [2] = target: T2, D(2) dopamine receptor (Rattus norvegicus, UniProt P61169); assay: In vitro effective concentration tested on HEK293 cells co-transfected with rat Dopamine receptor D2 using FLIPR assay; format: cell-based
D(2) dopamine receptor [3] = target: T3, D(2) dopamine receptor (Homo sapiens, UniProt P14416); assay: Binding affinity towards human Dopamine receptor D2
[4] = target: T4, Adrenergic receptor alpha-2 (Homo sapiens, UniProt P08913+P18825+P18089); assay: Binding affinity towards human alpha-2 adrenergic receptor; format: protein assay
T4 sequence (P08913 whole entry): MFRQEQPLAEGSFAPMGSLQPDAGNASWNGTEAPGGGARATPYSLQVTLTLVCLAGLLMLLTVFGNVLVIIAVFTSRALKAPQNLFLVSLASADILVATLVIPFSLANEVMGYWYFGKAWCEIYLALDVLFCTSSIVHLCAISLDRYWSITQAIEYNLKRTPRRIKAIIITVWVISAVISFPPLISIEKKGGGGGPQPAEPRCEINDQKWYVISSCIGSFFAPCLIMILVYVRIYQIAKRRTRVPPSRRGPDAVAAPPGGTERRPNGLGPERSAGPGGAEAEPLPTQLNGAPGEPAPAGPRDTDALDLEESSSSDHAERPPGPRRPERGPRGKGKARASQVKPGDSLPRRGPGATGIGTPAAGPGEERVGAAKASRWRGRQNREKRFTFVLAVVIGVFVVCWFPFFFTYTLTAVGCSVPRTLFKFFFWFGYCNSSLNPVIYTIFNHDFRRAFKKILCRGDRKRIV
T4 sequence (P18825 whole entry): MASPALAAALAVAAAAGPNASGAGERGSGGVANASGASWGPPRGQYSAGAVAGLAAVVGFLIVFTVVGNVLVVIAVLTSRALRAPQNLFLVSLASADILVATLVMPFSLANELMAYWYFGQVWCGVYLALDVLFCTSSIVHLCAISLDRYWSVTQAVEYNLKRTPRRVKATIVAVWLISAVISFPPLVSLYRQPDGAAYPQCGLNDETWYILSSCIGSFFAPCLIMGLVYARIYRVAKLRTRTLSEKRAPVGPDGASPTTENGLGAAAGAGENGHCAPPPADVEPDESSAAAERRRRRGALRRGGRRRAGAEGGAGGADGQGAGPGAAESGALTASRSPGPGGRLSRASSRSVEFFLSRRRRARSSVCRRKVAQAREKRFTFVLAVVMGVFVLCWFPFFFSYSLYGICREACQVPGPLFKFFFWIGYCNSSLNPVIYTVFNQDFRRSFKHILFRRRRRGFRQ
T4 sequence (P18089 whole entry): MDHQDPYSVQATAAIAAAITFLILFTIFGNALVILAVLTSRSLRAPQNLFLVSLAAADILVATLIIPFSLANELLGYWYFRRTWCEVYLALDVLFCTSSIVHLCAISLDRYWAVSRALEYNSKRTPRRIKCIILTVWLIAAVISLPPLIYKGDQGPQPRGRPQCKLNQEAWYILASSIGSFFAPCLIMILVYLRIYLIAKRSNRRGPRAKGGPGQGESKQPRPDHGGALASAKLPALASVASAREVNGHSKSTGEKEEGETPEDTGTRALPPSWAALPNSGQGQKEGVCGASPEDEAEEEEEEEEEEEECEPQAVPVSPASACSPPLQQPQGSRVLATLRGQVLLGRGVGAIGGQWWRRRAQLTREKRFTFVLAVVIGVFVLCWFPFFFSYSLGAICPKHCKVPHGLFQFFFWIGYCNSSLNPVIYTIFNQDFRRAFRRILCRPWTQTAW

D(4) dopamine receptor [5] = target: T5, D(4) dopamine receptor (Homo sapiens, UniProt P21917); assay: Binding affinity towards human D4.4 receptor
T5 sequence (P21917 whole entry): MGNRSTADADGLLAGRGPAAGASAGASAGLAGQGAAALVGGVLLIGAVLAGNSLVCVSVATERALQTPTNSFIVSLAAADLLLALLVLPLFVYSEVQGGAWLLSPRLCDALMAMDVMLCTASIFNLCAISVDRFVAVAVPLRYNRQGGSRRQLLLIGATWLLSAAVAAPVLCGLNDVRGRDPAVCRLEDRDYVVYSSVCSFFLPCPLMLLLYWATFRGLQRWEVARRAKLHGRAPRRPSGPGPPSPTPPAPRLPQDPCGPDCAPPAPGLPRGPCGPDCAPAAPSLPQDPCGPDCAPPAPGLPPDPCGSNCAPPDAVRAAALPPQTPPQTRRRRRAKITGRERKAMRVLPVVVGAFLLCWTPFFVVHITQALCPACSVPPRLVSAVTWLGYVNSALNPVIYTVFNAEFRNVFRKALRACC
Outline: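 Membranes from HEK-293 cells transfected with human D4.4 receptor, stored at -80 °C. Filtration through glass microfiber filters, three cold Tris washes, scintillation counting; Ki derived.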

Rattus norvegicus [6] = assay: In vivo maximal penile erection in rats 60 min after subcutaneous administration; format: functional
Outline: (§1)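 Conscious male Wistar rats, adapted 60 min to a dim red-lit room, tested between 9:00 a.m. and 3:00 p.m. Dosed subcutaneously, then caged singly and observed directly for 60 min. Percent incidence is the share of animals with one or more erections; 8–30 animals per group. Maximally effective dose is the dose giving peak incidence, with significance versus control.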

[7] = target: Kappa-type opioid receptor (Homo sapiens, UniProt P41145); assay: Binding affinity towards human Opioid receptor kappa 1
D(2) dopamine receptor [8] = target: T3, D(2) dopamine receptor; assay: In vitro effective concentration tested on HEK293 cells co-transfected with human Dopamine receptor D2 using FLIPR assay; Not an agonist up to 10 uM; format: functional, cell-based
[9] = target: D(2) dopamine receptor (Rattus norvegicus) (UniProt P61169); assay: In vitro efficacy tested on rat Dopamine receptor D2 were co-expressed with GRqo5 in HEK293 cells using FLIPR assay (Efficacy relative to 10 uM dopamine); format: cell-based
Rattus norvegicus [10] = assay: In vivo maximal effective dose tested in rats for erection 60 min after subcutaneous administration; format: functional; outline: as §1
D(4) dopamine receptor [11] = target: T6, D(4) dopamine receptor (Rattus norvegicus, UniProt P30729); assay: In vitro effective concentration tested on HEK293 cells co-transfected with rat Dopamine receptor D4 using FLIPR assay; format: cell-based
T6 sequence (P30729 whole entry): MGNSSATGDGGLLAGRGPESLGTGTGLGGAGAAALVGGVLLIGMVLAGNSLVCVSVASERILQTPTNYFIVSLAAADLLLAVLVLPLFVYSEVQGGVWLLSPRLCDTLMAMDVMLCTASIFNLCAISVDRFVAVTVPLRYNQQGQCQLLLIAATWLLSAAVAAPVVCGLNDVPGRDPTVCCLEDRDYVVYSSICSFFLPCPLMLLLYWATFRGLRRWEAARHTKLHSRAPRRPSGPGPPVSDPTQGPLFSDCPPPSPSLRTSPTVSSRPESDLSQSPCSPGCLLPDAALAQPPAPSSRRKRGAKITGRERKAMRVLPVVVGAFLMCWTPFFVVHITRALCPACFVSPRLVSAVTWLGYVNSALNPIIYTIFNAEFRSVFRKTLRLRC

[12] = target: T7, D(4) dopamine receptor (Homo sapiens) (UniProt P21917); assay: In vitro efficacy tested on human Dopamine receptor D4.4 were co-expressed with GRqo5 in HEK293 cells using FLIPR assay (Efficacy relative to 10 uM dopamine); format: cell-based
T7 sequence (whole entry): T5 sequence (P21917 whole entry)
Outline: (§2)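 HEK293 cells coexpressing human D4.4 receptor and Gαqo5, plated at 20 000 cells/well and grown 2 days. Loaded 1 h at 23 °C with 4 µM Fluo-4 plus 0.04% Pluronic F-127 in DPBS, washed four times. Compound added, fluorescence read over 3 min.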

[13] = Binding affinity tested against D4.2 receptor in Chinese hamster ovary cell line (CHO cells) using [3H]spiperone as a radioligand; format: cell-based, Cricetulus griseus
D(4) dopamine receptor [14] = target: T5, D(4) dopamine receptor; assay: In vitro EC50 tested on HEK293 cells co-transfected with human Dopamine receptor D4.4 using FLIPR assay; format: cell-based; outline: as §2
D(2) dopamine receptor [15] = target: T3, D(2) dopamine receptor; assay: In vitro binding affinity tested on human Dopamine receptor D2 (long) using [3H]spiperon as a radioligand
D(2) dopamine receptor [16] = target: T3, D(2) dopamine receptor; assay: In vitro binding affinity tested on human Dopamine receptor D2 using [3H]spiperon as a radioligand
D(2) dopamine receptor [17] = target: T2, D(2) dopamine receptor; assay: In vitro effective concentration tested on HEK293 cells co-transfected with rat Dopamine receptor D2 using FLIPR assay; Not an agonist up to 10 uM; format: functional, cell-based
D(2) dopamine receptor [18] = target: T3, D(2) dopamine receptor; assay: In vitro binding affinity tested on human Dopamine receptor D2 (short) using [3H]spiperone as a radioligand
[19] = target: T1, 5-hydroxytryptamine receptor 1A; assay: In vitro binding affinity tested on human 5-hydroxytryptamine 1A receptor
D(4) dopamine receptor [20] = target: T6, D(4) dopamine receptor; assay: In vitro effective concentration tested on HEK293 cells co-transfected with rat Dopamine receptor D4 using FLIPR assay; Not an agonist up to 10 uM; format: functional, cell-based
Outline: (§3)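 HEK cells co-transfected with the target receptor plus Gαqo5. […] Compounds were tested up to 10 µM. Untransfected cells served as a control.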

D(2) dopamine receptor [21] = target: T3, D(2) dopamine receptor; assay: In vitro efficacy tested on human Dopamine receptor D2 were co-expressed with GRqo5 in HEK293 cells using FLIPR assay (Efficacy relative to 10 uM dopamine); format: functional, cell-based
D(4) dopamine receptor [22] = target: T5, D(4) dopamine receptor; assay: In vitro effective concentration tested on HEK293 cells co-transfected with human Dopamine receptor D4 using FLIPR assay; Not an agonist up to 10 uM; format: functional, cell-based
Outline: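 Human D4.4 receptor co-expressed with Gαqo5 in HEK293 cells, plated at 20 000 cells/well and grown 2 days. Loaded with 4 µM Fluo-4 and 0.04% Pluronic F-127 in DPBS with glucose and pyruvate for 1 h at 23 °C, then washed. Compound added and fluorescence read over 3 min on FLIPR. […] EC50 is the concentration giving half-maximal response.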

[23] = target: D(2) dopamine receptor (Rattus norvegicus) (UniProt P61169); assay: In vitro efficacy tested on ferret Dopamine receptor D2 were co-expressed with GRqo5 in HEK293 cells using FLIPR assay (Efficacy relative to 10 uM dopamine); format: functional, cell-based; outline: as §3
[24] = target: D(2) dopamine receptor (Rattus norvegicus) (UniProt P61169); assay: In vitro efficacy tested on rat Dopamine receptor D2 were coexpressed with GRqo5 in HEK293 cells using FLIPR assay (Efficacy relative to 10 uM dopamine); format: functional, cell-based; outline: as §3

D(2) dopamine receptor (Rattus norvegicus), sequence (P61169 whole entry): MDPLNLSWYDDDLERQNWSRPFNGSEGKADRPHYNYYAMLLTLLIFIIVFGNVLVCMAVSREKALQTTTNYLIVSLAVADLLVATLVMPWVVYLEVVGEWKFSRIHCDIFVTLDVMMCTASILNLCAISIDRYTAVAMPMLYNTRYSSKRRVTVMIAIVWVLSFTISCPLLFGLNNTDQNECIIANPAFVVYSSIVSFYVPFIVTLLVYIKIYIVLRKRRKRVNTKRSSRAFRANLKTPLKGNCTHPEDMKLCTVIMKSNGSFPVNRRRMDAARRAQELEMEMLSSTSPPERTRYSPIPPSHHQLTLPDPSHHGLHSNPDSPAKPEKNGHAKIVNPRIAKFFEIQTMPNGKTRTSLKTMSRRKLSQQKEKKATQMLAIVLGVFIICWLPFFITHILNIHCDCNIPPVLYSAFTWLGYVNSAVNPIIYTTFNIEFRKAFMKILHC
T3 sequence (P14416 whole entry): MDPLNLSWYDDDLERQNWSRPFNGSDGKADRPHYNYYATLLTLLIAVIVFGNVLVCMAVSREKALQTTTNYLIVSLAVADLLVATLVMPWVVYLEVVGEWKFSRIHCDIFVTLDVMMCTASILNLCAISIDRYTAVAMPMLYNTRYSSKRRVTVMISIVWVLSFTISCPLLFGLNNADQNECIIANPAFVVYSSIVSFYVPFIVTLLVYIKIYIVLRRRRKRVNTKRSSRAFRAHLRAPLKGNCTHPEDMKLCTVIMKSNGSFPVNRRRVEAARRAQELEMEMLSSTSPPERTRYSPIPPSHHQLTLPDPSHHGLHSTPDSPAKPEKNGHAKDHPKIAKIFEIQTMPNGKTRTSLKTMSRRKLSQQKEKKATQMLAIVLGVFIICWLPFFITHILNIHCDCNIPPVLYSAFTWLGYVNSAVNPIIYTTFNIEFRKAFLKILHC
T2 sequence (P61169 whole entry): as the sequence (P61169 whole entry) above
Kappa-type opioid receptor, sequence (P41145 whole entry): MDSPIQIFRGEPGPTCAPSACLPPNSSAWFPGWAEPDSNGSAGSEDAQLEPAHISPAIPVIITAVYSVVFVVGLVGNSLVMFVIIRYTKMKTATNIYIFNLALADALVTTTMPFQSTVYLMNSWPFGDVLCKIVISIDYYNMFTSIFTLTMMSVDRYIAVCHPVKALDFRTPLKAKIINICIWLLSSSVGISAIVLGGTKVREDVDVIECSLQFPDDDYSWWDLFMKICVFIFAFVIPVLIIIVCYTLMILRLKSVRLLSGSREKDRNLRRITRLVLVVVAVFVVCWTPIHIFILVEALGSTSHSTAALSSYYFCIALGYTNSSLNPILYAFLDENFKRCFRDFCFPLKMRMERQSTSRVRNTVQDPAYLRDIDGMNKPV
D(3) dopamine receptor, sequence (P35462 whole entry): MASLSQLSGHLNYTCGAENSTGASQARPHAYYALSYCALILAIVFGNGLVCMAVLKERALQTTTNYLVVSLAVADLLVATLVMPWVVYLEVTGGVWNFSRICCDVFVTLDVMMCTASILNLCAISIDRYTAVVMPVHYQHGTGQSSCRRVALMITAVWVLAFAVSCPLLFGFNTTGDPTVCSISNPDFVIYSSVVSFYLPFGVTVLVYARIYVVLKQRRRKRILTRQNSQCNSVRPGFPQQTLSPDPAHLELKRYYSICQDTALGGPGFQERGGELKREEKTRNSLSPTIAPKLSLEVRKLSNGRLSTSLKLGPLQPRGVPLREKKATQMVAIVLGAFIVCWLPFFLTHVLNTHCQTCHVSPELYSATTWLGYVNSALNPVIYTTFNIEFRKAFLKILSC

Fc1ccc2[nH]c(CN3CCN(c4ccccn4)CC3)cc2c1
Ki (D(3) dopamine receptor): 0.56 µM
Ki [1]: 0.2 µM
EC50 (D(2) dopamine receptor [2]): 0.055 µM
Ki (D(2) dopamine receptor [3]): 0.12 µM
Ki [4]: 0.4 µM
Ki (D(4) dopamine receptor [5]): 0.0036 µM
Activity (Rattus norvegicus [6]): 83%
Ki [7]: 0.3 µM
EC50 (D(2) dopamine receptor [8]): Not Active
Efficacy [9]: 89%
Effective dose (Rattus norvegicus [10]): 1 µM/kg
EC50 (D(4) dopamine receptor [11]): 0.036 µM

c1ccc(N2CCN(Cc3nc4ccccc4[nH]3)CC2)cc1
Activity (Rattus norvegicus [6]): 75%
Efficacy [12]: 33%
Ki [13]: 0.033 µM
Effective dose (Rattus norvegicus [10]): 0.03 µM/kg
EC50 (D(4) dopamine receptor [14]): 0.0306 µM

c1ccc(N2CCN(Cc3nc4ccccc4[nH]3)CC2)nc1 [ABT-724]
Ki (D(2) dopamine receptor [15]): 15 µM
Ki (D(2) dopamine receptor [16]): 0.16 µM
Activity (Rattus norvegicus [6]): 77%
EC50 (D(2) dopamine receptor [8]): Not Active
EC50 (D(2) dopamine receptor [17]): Not Active
Efficacy [12]: 61%
Ki (D(2) dopamine receptor [18]): 51 µM
Effective dose (Rattus norvegicus [10]): 0.03 µM/kg
EC50 (D(4) dopamine receptor [11]): 0.0143 µM
Ki [19]: > 10 µM and 2780 µM

CN[C@@H]1Cc2cccc3[nH]c(=O)n(c23)C1 [SUMANIROLE]
EC50 (D(4) dopamine receptor [20]): Not Active
Efficacy (D(2) dopamine receptor [21]): 93%
EC50 (D(4) dopamine receptor [22]): Not Active
Efficacy [23]: 90%
Efficacy [24]: 103%
